Measurements from ChEMBL document CHEMBL1142128, “Hygromycin B inhibition of protein synthesis and ribosome biogenesis in Escherichia coli” (Antimicrob Agents Chemother, 2007).
In brackets after ≈: the same amount, converted by molar mass.

Tests used:
Escherichia coli [1] = test: Effect on 16S rRNA accumulation in Escherichia coli at 75 ug/ml; format: functional
In short: (§1)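 E. coli grown in TSB across a range of hygromycin B concentrations, plus an untreated control. Total RNA was extracted from 1 ml of cells. Samples (5 µl at 200 ng/µl) were run on an Agilent Bioanalyzer RNA 6000 chip under total-RNA conditions, and RNA species were read from fluorescence electropherograms.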

Escherichia coli [2] = test: Effect on small RNA accumulation in Escherichia coli at 75 ug/ml; format: functional; in short: as §1
Escherichia coli [3] = test: Effect on 16S rRNA accumulation in Escherichia coli at 25 ug/ml; format: functional; in short: as §1
Escherichia coli [4] = test: Reduction of growth rate in Escherichia coli at 25 ug/ml; format: functional; design: scale not given: the % may be the effect or the level left
Escherichia coli [5] = test: Effect on small RNA accumulation in Escherichia coli at 25 ug/ml; format: functional; in short: as §1
Escherichia coli [6] = test: Increase in 16S precursor accumulation in Escherichia coli at 100 ug/ml; format: functional; in short: as §1
Escherichia coli [7] = test: Decrease in 23S RNA accumulation in Escherichia coli at 25 ug/ml; format: functional; design: scale not given: the % may be the effect or the level left; in short: as §1
Escherichia coli [8] = test: Increase in 16S precursor accumulation in Escherichia coli at 75 ug/ml; format: functional; in short: as §1
Escherichia coli [9] = test: Increase in 16S precursor accumulation in Escherichia coli at 50 ug/ml; format: functional; in short: as §1
Escherichia coli [10] = test: Decrease in 23S RNA accumulation in Escherichia coli at 50 ug/ml; format: functional; design: scale not given: the % may be the effect or the level left; in short: as §1
Escherichia coli [11] = test: Effect on 16S rRNA accumulation in Escherichia coli at 100 ug/ml; format: functional; in short: as §1
Escherichia coli [12] = test: Inhibition of viable cells in Escherichia coli at 20 ug/ml; format: functional
In short: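 E. coli grown at 37°C in TSB with or without drug. Viable cells were counted as colonies after serial dilution. Results are given as percent decrease versus untreated control; means of two determinations.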

[13] = Inhibition of 30S ribosomal-subunit assembly in Escherichia coli
In short: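 E. coli in TSB at 37°C were labelled with [3H]uridine (1 µCi/ml, 1 µg/ml) for two doublings, with or without drug. Label was chased with uridine at 50 µg/ml final for 15 min. The 30S share of total gradient cpm was compared with control; IC50 derived; means of two.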

Escherichia coli [14] = test: Increase in 16S precursor accumulation in Escherichia coli at 25 ug/ml; format: functional; in short: as §1
Escherichia coli [15] = test: Inhibition of protein synthesis in Escherichia coli measured as incorporation of [35S]methionine; format: functional, organism-based
In short: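 E. coli in TSB at 37°C, with or without drug, received [35S]methionine (1 µCi/ml). Samples (0.4 ml) were taken every 5 min for 15 min, precipitated with 20% TCA, collected on glass-fibre filters, washed with 10% TCA, and scintillation-counted. IC50 derived from the concentration series; means of two.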

Escherichia coli [16] = test: Effect on small RNA accumulation in Escherichia coli at 100 ug/ml; format: functional; in short: as §1
Escherichia coli [17] = test: Antimicrobial activity against Escherichia coli; format: functional
In short: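 Broth dilution MIC; E. coli grown at 37°C in tryptic soy broth (TSB) with and without hygromycin B.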

Escherichia coli [18] = test: Decrease in 23S RNA accumulation in Escherichia coli at 100 ug/ml; format: functional; design: scale not given: the % may be the effect or the level left; in short: as §1
Escherichia coli [19] = test: Decrease in 23S RNA accumulation in Escherichia coli at 75 ug/ml; format: functional; design: scale not given: the % may be the effect or the level left; in short: as §1
Escherichia coli [20] = test: Effect on small RNA accumulation in Escherichia coli at 50 ug/ml; format: functional; in short: as §1
Escherichia coli [21] = test: Effect on 16S rRNA accumulation in Escherichia coli at 50 ug/ml; format: functional; in short: as §1

Q: What does the source list for `CN[C@H]1C[C@@H](N)[C@H](O)[C@@H](O[C@@H]2O[C@H](CO)[C@H](O)[C@H]3O[C@@]4(O[C@H]23)O[C@H]([C@H](N)CO)[C@H](O)[C@H](O)[C@H]4O)[C@@H]1O`?
A: Activity (Escherichia coli [1]): 7.3%; Activity (Escherichia coli [2]): 64.5%; Activity (Escherichia coli [3]): 10.4%; Activity (Escherichia coli [4]): 50%; Activity (Escherichia coli [5]): 59%; Activity (Escherichia coli [6]): 1.2%; Activity (Escherichia coli [7]): 13.5%; Activity (Escherichia coli [8]): 1.1%; Activity (Escherichia coli [9]): 0.75%; Activity (Escherichia coli [10]): 12.5%; Activity (Escherichia coli [11]): 4.8%; inhibition at 20 µg/mL (Escherichia coli [12]): 50%; IC50 [13]: 65 µg/mL (≈ 123 µM); Activity (Escherichia coli [14]): 0.5%; IC50 (Escherichia coli [15]): 16 µg/mL (≈ 30.3 µM); Activity (Escherichia coli [16]): 68.8%; MIC (Escherichia coli [17]): 150 µg/mL (≈ 284 µM); Activity (Escherichia coli [18]): 10%; Activity (Escherichia coli [19]): 12.7%; Activity (Escherichia coli [20]): 62.8%; Activity (Escherichia coli [21]): 10.4%
